Test results as given in paper PMC12554292 (Drug Design, Development and Therapy, 2025).
Like-named read-outs stand apart in the source and are kept apart here.

Experiments:
Huh-7 cells [1] = assay: RT-PCR gene expression analysis; assay type: cell-based, human; settings: 10 μM, 72 h
In short: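 Huh-7 cells in 12-well plates were treated with 10 μM test compound for 72 h. Total RNA was extracted with TRIzol, and gene expression was measured by SYBR Green real-time PCR using specific primer pairs.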

Huh-7 cells [2] = assay: Apoptosis assay; assay type: cell-based, human; settings: 5, 10, 20 μM, 72h
Huh-7 cells [3] = assay: CCK-8 cell viability and IC50 measurement, Huh-7; assay type: cell-based, human; settings: read-out: IC50 Huh-7
In short: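 Huh-7 cells (ATCC) in DMEM or RPMI 1640 with 10% FBS, 37°C, 5% CO2; seeded 3 × 10^3 cells/well and left to adhere overnight. […] CCK-8 added for 1 h, A450 read. Viability as % of control; IC50 from inhibition by nonlinear regression. n > 5; mean ± SE.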

Huh-7 cells [4] = assay: Live and dead cell staining; assay type: cell-based, human; settings: 5, 10, 20 μM, 24h
In short: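 Huh-7 cells seeded at 3 × 10^3 cells/well and incubated overnight. Treated with test compound at 0, 5, 10 or 20 μM for 24 h, then stained with Calcein-AM and PI for 1 h in the dark and imaged by fluorescence confocal microscopy. 5–6 replicates per group.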

Huh-7 cells [5] = assay: Autophagy staining assay; assay type: cell-based, human; settings: 5, 10, 20 μM, 24 h, MDC probe
In short: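 Huh-7 cells were seeded at 3 × 10^3 cells/well and exposed to 0, 5, 10 or 20 μM test compound for 24 h. Medium was removed, and cells were stained with monodansylcadaverine for 1 h in the dark at 37°C, then imaged by confocal microscopy. Replicates: 5–6 per group.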

Huh-7 cells [6] = assay: DNA damage staining; assay type: cell-based, human; settings: 5, 10, 20 μM, 24h
In short: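 Huh-7 cells seeded at 3 × 10^3 cells/well and exposed to test compound at 0, 5, 10 or 20 μM for 24 h. Stained with a DNA damage detection kit (nuclei blue, DNA-damaged cells green), then imaged by fluorescence microscopy. 5–6 replicates per group.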

Female KM mice = assay: Acute oral toxicity test; assay type: in vivo; settings: 500 mg/kg, intragastric administration
In short: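 Female Kunming mice (SPF, 8 weeks), acclimated 7 days with free water on a 12 h light/dark cycle; 6 per group. Test compound at 500 mg/kg given intragastrically in 5% DMSO + 40% PEG300 + 1% Tween 80 + 54% saline; controls received an equal volume of vehicle. Body weight and appearance were followed for 14 days. Heart, liver, spleen, lungs and kidneys were then weighed for organ coefficients and examined by H&E histology.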

Huh-7 cells [7] = assay: Western blot protein expression analysis; assay type: cell-based, human; settings: 10 μM, 72 h
In short: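 Huh-7 cells in 12-well plates were treated with 10 μM test compound for 72 h. Whole-cell protein was extracted in RIPA buffer with protease/phosphatase inhibitors and immunoblotted for γH2AX, caspase-3, caspase-9, PARP, cyclin D, cyclin E, LC3 and β-actin. Six replicates per group; mean ± SEM, two-tailed t-test.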

[8] = biological target: MET receptor tyrosine kinase (RTK); settings: read-out: IC50 MET receptor tyrosine kinase; cited from earlier work
ABHD6 = settings: cited from earlier work

Structure (SMILES): O=C(Nc1ccc(Cl)cc1)Nc1cccc(-c2cn(Cc3ccc(Br)cc3)nn2)c1 [Compound 3c, 1-(3-(1-(4-Bromobenzyl)-1H-1,2,3-Triazol-4-Yl)phenyl)-3-(4-Chlorophenyl)urea]
- expression of Keap1 (mRNA) (Huh-7 cells [1]): upregulated
- expression of oxidative stress genes Nrf2, Gpx4, TNFa (mRNA) (Huh-7 cells [1]): no significant changes
- expressions of p53, p21, H2AX, Bcl2, caspase6, caspase7, ATG5 and ATG7 (mRNA) (Huh-7 cells [1]): did not influence
- apoptotic cells (Huh-7 cells [2]): dose-dependent increases in apoptotic cells
- IC50 (Huh-7 cells [3]; Homo sapiens, Huh-7, 72 h): 10.2 ± 1.32 µM
- Dead and living cells staining (Huh-7 cells [4]): dead cells were increased significantly in a dose-dependent manner
- autophagosome in tumor cells (Huh-7 cells [5]): increased dramatically
- DNA damage (Huh-7 cells [6]): significantly stimulated DNA damage in a concentration-dependent manner
- mortality (Female KM mice; 14-day observation, female KM mice): no mortality
- body weight vs vehicle control group (Female KM mice; 14 days, all time points): no statistically significant differences
- organ coefficient and histopathological assessments of major organs (Female KM mice; cardiac, hepatic, splenic, pulmonary, renal tissues): no detectable toxicological alterations

Structure (SMILES): O=C(Nc1cccc(-c2cn(Cc3ccc(Br)cc3)nn2)c1)Nc1ccccc1Br [Compound 3e, 1-(3-(1-(4-Bromobenzyl)-1H-1,2,3-Triazol-4-Yl)phenyl)-3-(2-Bromophenyl)urea]
- DNA damaged genes and autophagy genes (mRNA) (Huh-7 cells [1]): not changed
- expression of Bcl2 (mRNA) (Huh-7 cells [1]): increased largely
- expression of Gpx4 and TNFa (mRNA) (Huh-7 cells [1]): also increased
- H2AX protein expression (Huh-7 cells [7]): significantly increased
- apoptotic cells (Huh-7 cells [2]): dose-dependent increases in apoptotic cells
- IC50 (Huh-7 cells [3]; Homo sapiens, Huh-7, 72 h): 12.2 ± 1.31 µM
- Dead and living cells staining (Huh-7 cells [4]): dead cells were increased significantly in a dose-dependent manner
- autophagosome in tumor cells (Huh-7 cells [5]): increased dramatically
- DNA damage (Huh-7 cells [6]): significantly stimulated DNA damage in a concentration-dependent manner

Structure (SMILES): O=c1[nH]cc(F)c(=O)[nH]1 [Compound 5-FU, reference compound]
- IC50 (Huh-7 cells [3]; 72-hour exposure, CCK-8): 39 ± 0.56 µM

Structure (SMILES): O=C(Nc1ccc(Cl)cc1)Nc1ccc(-c2cn(Cc3ccc(Cl)cc3)nn2)cc1 [Compound 5a, 1-(4-(1-(4-Chlorobenzyl)-1H-1,2,3-Triazol-4-Yl)phenyl)-3-(4-Chlorophenyl)urea]
- IC50 (Huh-7 cells [3]; Homo sapiens, Huh-7, 72 h): > 50 µM

Structure (SMILES): O=C(Nc1ccc(Cl)cc1)Nc1ccc(-c2cn(Cc3cccc(Cl)c3)nn2)cc1 [Compound 5b, 1-(4-(1-(3-Chlorobenzyl)-1H-1,2,3-Triazol-4-Yl)phenyl)-3-(4-Chlorophenyl)urea]
- IC50 (Huh-7 cells [3]; Homo sapiens, Huh-7, 72 h): > 50 µM

Structure (SMILES): O=C(Nc1ccc(Cl)cc1)Nc1ccc(-c2cn(Cc3ccc(Br)cc3)nn2)cc1 [Compound 5c, 1-(4-(1-(4-Bromobenzyl)-1H-1,2,3-Triazol-4-Yl)phenyl)-3-(4-Chlorophenyl)urea]
- IC50 (Huh-7 cells [3]; Homo sapiens, Huh-7, 72 h): > 50 µM

Structure (SMILES): O=C(Nc1ccc(-c2cn(Cc3ccc(Cl)cc3)nn2)cc1)Nc1ccccc1Br [Compound 5d, 1-(2-Bromophenyl)-3-(4-(1-(4-Chlorobenzyl)-1H-1,2,3-Triazol-4-Yl)phenyl)urea]
- IC50 (Huh-7 cells [3]; Homo sapiens, Huh-7, 72 h): > 50 µM

Structure (SMILES): O=C(Nc1ccc(-c2cn(Cc3ccc(Br)cc3)nn2)cc1)Nc1ccccc1Br [Compound 5e, 1-(4-(1-(4-Bromobenzyl)-1H-1,2,3-Triazol-4-Yl)phenyl)-3-(2-Bromophenyl)urea]
- IC50 (Huh-7 cells [3]; Homo sapiens, Huh-7, 72 h): > 50 µM

Structure (SMILES): O=C(NCc1cn(Cc2ccc(Cl)cc2)nn1)Nc1ccc(Cl)cc1 [Compound 7a, 1-((1-(4-Chlorobenzyl)-1H-1,2,3-Triazol-4-Yl)methyl)-3-(4-Chlorophenyl)urea]
- IC50 (Huh-7 cells [3]; Homo sapiens, Huh-7, 72 h): > 50 µM

Structure (SMILES): O=C(NCc1cn(Cc2cccc(Cl)c2)nn1)Nc1ccc(Cl)cc1 [Compound 7b, 1-((1-(3-Chlorobenzyl)-1H-1,2,3-Triazol-4-Yl)methyl)-3-(4-Chlorophenyl)urea]
- IC50 (Huh-7 cells [3]; Homo sapiens, Huh-7, 72 h): > 50 µM

Structure (SMILES): O=C(NCc1cn(Cc2ccc(Br)cc2)nn1)Nc1ccc(Cl)cc1 [Compound 7c, 1-((1-(4-Bromobenzyl)-1H-1,2,3-Triazol-4-Yl)methyl)-3-(4-Chlorophenyl)urea]
- IC50 (Huh-7 cells [3]; Homo sapiens, Huh-7, 72 h): > 50 µM

Structure (SMILES): O=C(NCc1cn(Cc2ccc(Cl)cc2)nn1)Nc1ccccc1Br [Compound 7d, 1-(2-Bromophenyl)-3-((1-(4-Chlorobenzyl)-1H-1,2,3-Triazol-4-Yl)methyl)urea]
- IC50 (Huh-7 cells [3]; Homo sapiens, Huh-7, 72 h): > 50 µM

Structure (SMILES): O=C(NCc1cn(Cc2ccc(Br)cc2)nn1)Nc1ccccc1Br [Compound 7e, 1-((1-(4-Bromobenzyl)-1H-1,2,3-Triazol-4-Yl)methyl)-3-(2-Bromophenyl)urea]
- IC50 (Huh-7 cells [3]; Homo sapiens, Huh-7, 72 h): > 50 µM

Structure (SMILES): O=C(NCCN1CCOCC1)Nc1nc2ccc(Sc3nnc4ccc(-c5ccc(F)cc5)nn34)cc2s1 [II]
- IC50 [8]: 0.0042 µM

Structure (SMILES): O=C(c1cccc(-c2ccc(-c3cn(C(=O)N4CCCCC4c4ccccc4)nn3)cc2)c1)N1CCCCC1 (stereo not drawn) [KT185]
- in vivo selectivity (ABHD6): exceptional in vivo selectivity
